In brackets after ≈: the same amount, converted by molar mass.
Experiments:
[1] = Half life in rat at 10 mg/kg, po and iv; type: ADME, organism-based; parameters: dose 10 mg/kg, route oral; conditions: in vivo
Procedure, shortened: (§1)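 Rats dosed at 10 mg/kg by both iv and po routes, n = 3; plasma pharmacokinetic parameters derived from the iv/po study.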

Rattus norvegicus [2] = experiment: Volume of distribution at steady state in rat at 10 mg/kg, po and iv; type: ADME, organism-based; parameters: dose 10 mg/kg, route oral; conditions: in vivo; procedure, shortened: as §1
Rattus norvegicus [3] = experiment: AUC in rat at 10 mg/kg, po; type: ADME, organism-based, Plasma; parameters: dose 10 mg/kg, route oral; conditions: in vivo; procedure, shortened: as §1
[4] = target: Melanin-concentrating hormone receptor 1 (Homo sapiens, UniProt Q99705); experiment: Displacement of Eu-MCH from human MCHR1 expressed in CHO cell membranes by TRF assay
Procedure, shortened: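 Competitive binding on membranes of CHO cells expressing human MCH-R1, with Eu-labeled MCH as tracer; bound label read by time-resolved fluorometry, values given as IC50.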

Rattus norvegicus [5] = experiment: Oral bioavailability in rat at 10 mg/kg; type: ADME, organism-based; conditions: in vivo; procedure, shortened: as §1
[6] = Metabolic stability in rat liver microsomes measured for 30 mins; type: ADME, Microsome; conditions: read-out: Stability
Procedure, shortened: (§2)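 Test compound incubated 30 min with human or rat liver microsomes; stability given as percent remaining.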

[7] = Permeability of the compound by PAMPA; type: ADME; conditions: read-out: permeability
CYP3A4 = CYP3A4 (Homo sapiens, UniProt P08684); experiment: Inhibition of CYP3A4 (unknown origin) at 10 uM relative to control; type: ADME
[8] = Aqueous solubility of the compound; type: physicochemical; conditions: buffer
[9] = Metabolic stability in human liver microsomes measured for 30 mins; type: ADME, Microsome; conditions: read-out: Stability; procedure, shortened: as §2
CYP2D6 = CYP2D6 (Homo sapiens, UniProt P10635); experiment: Inhibition of CYP2D6 (unknown origin) at 10 uM relative to control; type: ADME
Chain of CYP2D6 (P10635 whole entry): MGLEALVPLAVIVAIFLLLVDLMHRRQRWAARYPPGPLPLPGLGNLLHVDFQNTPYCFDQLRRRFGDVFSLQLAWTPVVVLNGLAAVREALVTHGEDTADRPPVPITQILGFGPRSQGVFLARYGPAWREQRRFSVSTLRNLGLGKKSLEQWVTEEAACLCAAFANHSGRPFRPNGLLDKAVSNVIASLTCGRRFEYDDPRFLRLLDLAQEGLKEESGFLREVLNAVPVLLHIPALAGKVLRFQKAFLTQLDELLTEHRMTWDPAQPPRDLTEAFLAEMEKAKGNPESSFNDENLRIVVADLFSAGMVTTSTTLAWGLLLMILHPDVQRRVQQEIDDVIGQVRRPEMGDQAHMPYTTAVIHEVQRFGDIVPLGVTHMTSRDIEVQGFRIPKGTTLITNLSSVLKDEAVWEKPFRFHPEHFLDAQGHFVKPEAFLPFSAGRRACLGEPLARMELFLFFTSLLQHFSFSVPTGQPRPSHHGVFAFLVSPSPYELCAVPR

Chain of Melanin-concentrating hormone receptor 1 (Q99705 whole entry): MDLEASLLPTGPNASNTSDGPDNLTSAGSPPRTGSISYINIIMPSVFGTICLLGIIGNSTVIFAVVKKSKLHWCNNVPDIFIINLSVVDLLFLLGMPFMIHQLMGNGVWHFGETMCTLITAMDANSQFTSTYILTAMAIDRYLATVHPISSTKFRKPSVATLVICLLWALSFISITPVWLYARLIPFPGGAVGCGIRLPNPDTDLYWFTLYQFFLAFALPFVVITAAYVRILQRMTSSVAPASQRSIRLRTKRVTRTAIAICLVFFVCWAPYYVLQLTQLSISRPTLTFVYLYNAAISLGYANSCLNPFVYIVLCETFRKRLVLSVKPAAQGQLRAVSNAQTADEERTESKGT
Chain of CYP3A4 (P08684 whole entry): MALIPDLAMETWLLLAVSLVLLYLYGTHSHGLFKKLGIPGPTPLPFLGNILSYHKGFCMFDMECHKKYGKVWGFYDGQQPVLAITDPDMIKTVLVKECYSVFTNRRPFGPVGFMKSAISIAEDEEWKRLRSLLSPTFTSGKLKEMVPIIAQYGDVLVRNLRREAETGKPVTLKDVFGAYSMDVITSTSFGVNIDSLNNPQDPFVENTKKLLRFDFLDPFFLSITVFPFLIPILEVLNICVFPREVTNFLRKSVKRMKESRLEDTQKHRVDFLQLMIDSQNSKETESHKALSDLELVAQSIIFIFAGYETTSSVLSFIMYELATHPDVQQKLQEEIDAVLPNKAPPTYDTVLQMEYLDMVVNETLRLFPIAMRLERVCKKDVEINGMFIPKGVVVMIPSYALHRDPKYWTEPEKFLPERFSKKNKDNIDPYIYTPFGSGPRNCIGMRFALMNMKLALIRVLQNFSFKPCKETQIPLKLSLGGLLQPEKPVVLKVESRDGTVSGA

SMILES	IC50 [4]	also measured
COc1cc(N2Cc3ccc(Sc4ccccc4)nc3C2=O)ccc1OCCN1CCCC1	20 nM	half-life [1]: 2.8 h; Vdss (Rattus norvegicus [2]): 22.7 L/kg; AUC (Rattus norvegicus [3]): 320 ng·h/mL; F (Rattus norvegicus [5]): 35%
COc1cc(N2Cc3ccc(Sc4ccc(F)cc4)nc3C2=O)ccc1OCCN1CCCC1	30 nM	half-life [1]: 3.4 h; Vdss (Rattus norvegicus [2]): 8.3 L/kg; AUC (Rattus norvegicus [3]): 5700 ng·h/mL; remaining at 0.5 h [6]: 79%; Papp [7]: 1.9 ×10⁻⁶ cm/s; inhibition at 10 µM (CYP3A4): < 10%; solubility [8]: 104 µg/mL (≈ 217 µM); remaining at 0.5 h [9]: 97%; F (Rattus norvegicus [5]): 92%; inhibition at 10 µM (CYP2D6): < 10%
COc1cc(N2Cc3ccc(Sc4ccc(Cl)cc4)nc3C2=O)ccc1OCCN1CCCC1	40 nM	–
COc1cc(N2Cc3ccc(Sc4ccc(C)cc4)nc3C2=O)ccc1OCCN1CCCC1	60 nM	–
COc1cc(N2Cc3ccc(Sc4ccc(F)cc4F)nc3C2=O)ccc1OCCN1CCCC1	60 nM	–
COc1cc(N2Cc3ccc(Sc4ccc(F)cc4Cl)nc3C2=O)ccc1OCCN1CCCC1	80 nM	–
COc1cc(N2Cc3ccc(Sc4ccc(F)c(Cl)c4)nc3C2=O)ccc1OCCN1CCCC1	50 nM	–
COc1cc(N2Cc3ccc(-c4cc(C)ccc4C)nc3C2=O)ccc1OCCN1CCCC1	300 nM	–
COc1cc(N2Cc3ccc(-c4ccc(C)c(C)c4)nc3C2=O)ccc1OCCN1CCCC1	180 nM	–
COc1cc(N2Cc3ccc(Cc4ccccc4C)nc3C2=O)ccc1OCCN1CCCC1	720 nM	–
COc1cc(N2Cc3ccc(Cc4ccc(Cl)cc4)nc3C2=O)ccc1OCCN1CCCC1	120 nM	–
COc1cc(N2Cc3ccc(Cc4ccc(C)cc4)nc3C2=O)ccc1OCCN1CCCC1	160 nM	–
COc1cc(N2Cc3ccc(-c4ccc(C(F)(F)F)cc4)nc3C2=O)ccc1OCCN1CCCC1	540 nM	–
COc1cc(N2Cc3ccc(-c4ccc(C#N)cc4)nc3C2=O)ccc1OCCN1CCCC1	10000 nM	–
COc1cc(N2Cc3ccc(-c4ccccc4C)nc3C2=O)ccc1OCCN1CCCC1	1040 nM	–
CCCCc1ccc(-c2ccc3c(n2)C(=O)N(c2ccc(OCCN4CCCC4)c(OC)c2)C3)cc1	2780 nM	–
C=Cc1ccc(-c2ccc3c(n2)C(=O)N(c2ccc(OCCN4CCCC4)c(OC)c2)C3)cc1	130 nM	–
COc1cccc(-c2ccc3c(n2)C(=O)N(c2ccc(OCCN4CCCC4)c(OC)c2)C3)c1	2010 nM	–
COc1cc(N2Cc3ccc(-c4ccccc4Cl)nc3C2=O)ccc1OCCN1CCCC1	510 nM	–
COc1cc(N2Cc3ccc(-c4ccc(Cl)cc4)nc3C2=O)ccc1OCCN1CCCC1	440 nM	–
COc1cc(N2Cc3ccc(-c4ccccc4)nc3C2=O)ccc1OCCN1CCCC1	10000 nM	–
COc1cc(N2Cc3ccc(-c4ccccc4OC)nc3C2=O)ccc1OCCN1CCCC1	7110 nM	–

Now from value to compound, other results behind:

IC50 [4]	SMILES	also measured
100 nM	COc1ccc(Sc2ccc3c(n2)C(=O)N(c2ccc(OCCN4CCCC4)c(OC)c2)C3)cc1	–
50 nM	COc1cc(N2Cc3ccc(Sc4ccc(F)c(F)c4)nc3C2=O)ccc1OCCN1CCCC1	–
320 nM	COc1cc(N2Cc3ccc(-c4ccc(C(C)(C)C)cc4)nc3C2=O)ccc1OCCN1CCCC1	–
190 nM	COc1cc(N2Cc3ccc(-c4cccc(C)c4C)nc3C2=O)ccc1OCCN1CCCC1	–
70 nM	COc1cc(N2Cc3ccc(Cc4ccccc4)nc3C2=O)ccc1OCCN1CCCC1	–
410 nM	COc1cc(N2Cc3ccc(Cc4cccc(F)c4)nc3C2=O)ccc1OCCN1CCCC1	–
80 nM	COc1cc(N2Cc3ccc(Cc4ccc(F)cc4)nc3C2=O)ccc1OCCN1CCCC1	–
1910 nM	COc1cc(N2Cc3ccc(Cc4ccc(C(C)(C)C)cc4)nc3C2=O)ccc1OCCN1CCCC1	–
4130 nM	COc1cc(N2Cc3ccc(-c4ccccc4F)nc3C2=O)ccc1OCCN1CCCC1	–
3100 nM	COc1cc(N2Cc3ccc(-c4ccc(F)cc4)nc3C2=O)ccc1OCCN1CCCC1	–
80 nM	COc1cc(N2Cc3ccc(-c4ccc(C)cc4)nc3C2=O)ccc1OCCN1CCCC1	–
2000 nM	CCc1ccccc1-c1ccc2c(n1)C(=O)N(c1ccc(OCCN3CCCC3)c(OC)c1)C2	–
50 nM	CCc1ccc(-c2ccc3c(n2)C(=O)N(c2ccc(OCCN4CCCC4)c(OC)c2)C3)cc1	–
210 nM	CCCc1ccc(-c2ccc3c(n2)C(=O)N(c2ccc(OCCN4CCCC4)c(OC)c2)C3)cc1	–
90 nM	COc1cc(N2Cc3ccc(-c4ccc(C(C)C)cc4)nc3C2=O)ccc1OCCN1CCCC1	–
340 nM	COc1ccc(-c2ccc3c(n2)C(=O)N(c2ccc(OCCN4CCCC4)c(OC)c2)C3)cc1	–
5650 nM	COc1cc(N2Cc3ccc(-c4cccc(Cl)c4)nc3C2=O)ccc1OCCN1CCCC1	–

— ChEMBL document CHEMBL2331540, “Synthesis and SAR study of pyrrolo[3,4-b]pyridin-7(6H)-one derivatives as melanin concentrating hormone receptor 1 (MCH-R1) antagonists” (Bioorg Med Chem Lett, 2013)
